Most compounds without a hit are left out; they make up all but 4.9% or so of the library.
APP 5'UTR act: APP 5'UTR luciferase reporter activation; SH-SY5Y APP 5'UTR luciferase reporter, luminescence; zero percent = DMSO vehicle wells; activation, % at 2 µM; actives 1% (n = 190,000); AID 1276;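 active means activation above a set limit, based on mean plus 3 SD of controls, cut at about 140% in these data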
NF-kB neuron act: NF-kB expression increase, human neuronal cells; NF-kB reporter expression; stronger effect = higher value; fold change at 12.5 µM; actives 1.6% (n = 190,000); in the data active means fold change above about 3.3
STAT3 act: increases IL-6 driven STAT3 reporter signal. actives 0.91% (n = 190,000). activation (% of control), % at 5.6 µM. U3A cells, IL-6 STAT3-luciferase reporter, luminescence; 100% = signal with IL-6 EC80 alone;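 active means activation above the screen-wide mean of compound activation plus 3 SD, cut at about 130% in these data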
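System – human U3A cells carrying STAT3-luciferase construct · Probe or stimulus – Interleukin-6, 33 ng/mL · Schedule – compound 1 h, then IL-6 6 h at 37 °C · Signal – luminescence from STAT3-driven luciferase reporter · Evaluation – percent of IL-6-only median luminescence · Benchmarks – IL-6-only high control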
STAT1 blocker: reduces IFN-gamma driven STAT1 reporter signal; NIH 3T3 STAT1-luciferase reporter, luminescence; inhibition, % at 5.5 µM; actives 0.35% (n = 200,000); AID 920;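 active means inhibition above a set limit, the mean inhibition across all tested compounds plus 3 SD, cut at about 34% in these data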
STAT3 inh-1: STAT3 signaling inhibition | U3A cells, IL-6 STAT3-luciferase reporter, luminescence; host cell line lacks STAT1 | inhibition, % at 5.5 µM | actives 0.89% (n = 190,000) | AID 862;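 active means inhibition above the mean inhibition across all screened compounds plus 3 SD, cut at about 44% in these data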
STAT1 activator: STAT1 signaling activation; activation (% of control), % at 5.5 µM; actives 2.6% (n = 200,000); NIH 3T3 STAT1-luciferase reporter, IFN-gamma, luminescence; 100% = IFN-gamma alone, no compound; AID 932;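 active means activation above the screen-wide mean activation plus 3 SD, cut at about 130% in these data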
STAT3 inh-2: STAT3 inhibition, confirmation assay. shares compounds with STAT3 inh-1. U3A cells, IL-6 STAT3 luciferase reporter, luminescence; cell line lacks STAT1. inhibition, % at 5.7 µM. actives 45% (n = 1,200);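 active means inhibition above the hit cutoff computed for the primary STAT3 screen, cut at about 44% in these data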
NFkB inh STAT3ct: inhibits NF-kappaB, counter-screen to STAT3 inhibitors | actives 36% (n = 1,200) | shares compounds with STAT3 inh-1 | inhibition, % at 5.7 µM | HEK293T NF-kB luciferase reporter, TNF-alpha induced;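 active means inhibition above the mean of solvent-only control wells plus 3 SD, cutoff set per campaign, cut at about 13% in these data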
STAT1 inh 2: inhibits STAT1, counter-screen to STAT3 inhibitors | inhibition, % at 5.7 µM | NIH 3T3 STAT1-luciferase reporter, IFN-gamma induced, luminescence | shares compounds with STAT3 inh-1 | actives 27% (n = 1,200);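 active means inhibition above the mean plus 3 SD of solvent-only control wells, limit set per screening run, cut at about 16% in these data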
Each line names hits and unclear results; the compound was inactive in the other large screens (follow-up assays come after a bar, where shown).

O=C(N/N=C/C(Br)=C/c1ccccc1)c1n[nH]c2c1CCC2	NF-kB neuron act 8, STAT3 act 137, STAT1 activator 146 (no result: APP 5'UTR act)
CCOC(=O)N/N=C(\C)c1ccc(OC(F)F)cc1OC(F)F	none
CCOC(=O)c1c(/N=C/N(C)C)sc(/C=N/Nc2ccccc2)c1-c1ccc(Cl)cc1	none
CCCCCOc1ccc(Br)cc1CSC(=N)N	STAT3 inh-1 49 | STAT3 inh-2 63 | NFkB inh STAT3ct 23 | STAT1 inh 2 21
O=C(N/N=C1\C2CN3CCN(C2)CC1(c1ccccc1)C3)c1ccc(F)cc1	none
Cc1nn(C)c(C)c1/C=C/C(=O)c1ccc(Cl)cc1Cl	STAT3 inh-1 66 | STAT3 inh-2 65 | NFkB inh STAT3ct 13 | STAT1 inh 2 inactive
COc1cc(OC)c(C(=O)OCC(=O)N(Cc2ccccc2)C(C)(C)C)cc1OC	none
O=C(Nc1ccc(Cl)cc1)Nc1ccccc1C(=O)O	NF-kB neuron act 4.55, STAT3 inh-1 61.5 | STAT3 inh-2 inactive | NFkB inh STAT3ct inactive | STAT1 inh 2 inactive
CC(=O)Nc1ccc(Nc2cc(C)nc3c(-c4ccccc4)cnn23)cc1	APP 5'UTR act 165, STAT3 inh-1 55, STAT1 activator 150 | STAT3 inh-2 inactive | NFkB inh STAT3ct inactive | STAT1 inh 2 inactive
N#Cc1c(/N=C/c2cc3ccccc3s2)sc2c1CCC2	none
CCOc1cc(CNCc2cccnc2)ccc1OCC(=O)NC(C)(C)C	none
O=C(NC1C(=O)NNC1c1ccccc1)c1ccc(F)cc1 (stereo unspecified)	STAT1 activator 129
CCN(CC)c1ccc2cc(-c3nc4ccccc4[nH]3)c(=O)oc2c1	APP 5'UTR act 185, STAT3 inh-1 99 | STAT3 inh-2 76 | NFkB inh STAT3ct 50 | STAT1 inh 2 17
COc1ccc(CNC(=O)C(c2ccncc2)N(C(=O)Cc2cccs2)c2ccccc2C)cc1 (stereo unspecified)	none
N#Cc1c(C#N)c(-c2ccccc2)n(-c2ccc(C(=O)O)cc2)c1N	none
O=C(Nc1ccc(N2CCN(C(=O)c3ccc(Cl)cc3)CC2)cc1)c1ccc2c(c1)OCCO2	STAT3 inh-1 86.7 | STAT3 inh-2 78.7 | NFkB inh STAT3ct 28.7 | STAT1 inh 2 inactive
CC(=O)Nc1cc2c(cc1C(=O)c1ccc(C)cc1)OCCO2	none
CCOC(=O)COc1ccc(S(=O)(=O)NCc2ccncc2)cc1	STAT3 inh-1 70 (no result: APP 5'UTR act) | STAT3 inh-2 55 | NFkB inh STAT3ct inactive | STAT1 inh 2 23
Cc1cc(C)nc(Nc2n[nH]c(C)n2)n1	none
COc1ccc(S(=O)(=O)N2CCC(C(=O)NCc3cccs3)CC2)cc1	none
CN(C)c1ccc(-n2cc3c(=O)n(C)c(=O)n(C)c3c2)cc1	STAT1 activator 134.5
Cc1ccc(-c2nnc(CCC(=O)N(C)Cc3nccs3)o2)s1	none
Cc1ccc(S(=O)(=O)NC(=O)c2cc(C)n(-c3ccc(N(C)C)cc3)c2C)cc1	none
Cc1cc(CCCCCCCCc2cc(C)cc(=O)o2)oc(=O)c1	none
CC(=O)c1ccc(N=Nc2ccc(N(C)C)cc2)cc1	NF-kB neuron act 3.85, STAT3 inh-1 52.5 | STAT3 inh-2 47.4 | NFkB inh STAT3ct 22.4 | STAT1 inh 2 inactive
Cc1ccc(NC(=S)Nc2ccc(OC(F)F)c(Cl)c2)cc1F	none
O=C(N/N=C/C=C/c1ccccc1[N+](=O)[O-])c1cccs1	NF-kB neuron act 4.2
CCN(CC)S(=O)(=O)c1ccc(NC(=O)C2CCCN(C(=O)c3ccc(Cl)cc3)C2)cc1 (stereo unspecified)	none
COC(=O)COc1ccc(S(=O)(=O)NCc2ccncc2)cc1	STAT3 inh-1 63 | STAT3 inh-2 54 | NFkB inh STAT3ct inactive | STAT1 inh 2 19
COc1cc2nc(C3CCC3)n(NC(=O)c3ccco3)c(=O)c2cc1OC	none
CCOC(=O)C1(CCOc2ccccc2)CCN(Cc2cc(OC)c3c(c2)OCO3)CC1	none
Cc1cc(CNC(=O)c2cccc([N+](=O)[O-])c2C)c2ccccc2n1	STAT3 inh-1 51 | STAT3 inh-2 54 | NFkB inh STAT3ct 14 | STAT1 inh 2 22
Cc1nc2ccc(NC(=O)c3ccc4ccccc4n3)cc2s1	STAT1 activator 134.9
O=C(N/N=C/c1ccccc1Cl)c1n[nH]c2c1CCCC2	STAT3 inh-1 68 | STAT3 inh-2 73 | NFkB inh STAT3ct 56 | STAT1 inh 2 23
N/C(=N\OC(=O)c1ccc(Cl)cc1)c1ccccn1	APP 5'UTR act 185.4, NF-kB neuron act 3.55, STAT3 inh-1 87.1 | STAT3 inh-2 inactive | NFkB inh STAT3ct inactive | STAT1 inh 2 inactive
COc1cccc(CNC(=O)CCC2CCCN(C(=O)c3csc(C(C)C)n3)C2)c1 (stereo unspecified)	none
COc1ccccc1CNC(=O)C(NS(=O)(=O)c1ccc2c(c1)OCCO2)C(C)C (stereo unspecified)	none
Cc1ccc(-c2cnc3c(Cl)c(C)nn3c2)cc1	APP 5'UTR act 243.5, NF-kB neuron act 6.49, STAT3 inh-1 82.4 | STAT3 inh-2 inactive | NFkB inh STAT3ct 21.6 | STAT1 inh 2 inactive
O=C(Nc1cccc(Cl)c1)Nc1ccnc(-c2cccnc2)n1	STAT3 inh-1 55 | STAT3 inh-2 65 | NFkB inh STAT3ct inactive | STAT1 inh 2 inactive
O=C(Nc1ccc(Cl)c(Cl)c1)Nc1ccccc1C(=O)O	APP 5'UTR act 214.9, NF-kB neuron act 7.74, STAT3 inh-1 52.9, STAT1 activator 140.3 | STAT3 inh-2 inactive | NFkB inh STAT3ct inactive | STAT1 inh 2 inactive
Cn1c(-c2ccccc2)cnc1SCC(=O)N1CCCCC1	STAT3 inh-1 66 | STAT3 inh-2 inactive | NFkB inh STAT3ct inactive | STAT1 inh 2 inactive
Cc1cccc(N2CCN(C(=O)CSCc3c(C)noc3C)CC2)c1C	STAT3 inh-1 70 | STAT3 inh-2 59 | NFkB inh STAT3ct inactive | STAT1 inh 2 inactive
O=c1c2ccccc2nc(N/N=C/c2c(O)ccc3ccccc23)n1O	STAT3 inh-1 46 | STAT3 inh-2 inactive | NFkB inh STAT3ct 21 | STAT1 inh 2 inactive
CCC(=O)Nc1cccc2cccnc12	none
CSc1nc2sc(-c3ccccc3)cc2c(=O)n1N	STAT1 activator 138
O=C(CSc1nnc(Cn2nnc3ccccc32)o1)N(Cc1ccc(F)cc1)c1ccccc1	STAT3 inh-1 75.6 | STAT3 inh-2 71.8 | NFkB inh STAT3ct 23.8 | STAT1 inh 2 19.1
C=CCNc1nnc(Cl)c2ccccc12	none
CN1/C(=C\C(=O)C[n+]2ccc3ccccc3c2)C(C)(C)c2ccccc21	STAT3 inh-1 73.2 | STAT3 inh-2 73.5 | NFkB inh STAT3ct inactive | STAT1 inh 2 inactive
O=C(Nc1cccc(S(=O)(=O)Nc2ccccc2Cl)c1)c1ccc(Cl)nc1	STAT3 inh-1 43.8 | STAT3 inh-2 50.3 | NFkB inh STAT3ct inactive | STAT1 inh 2 inactive
O=S(=O)(NCc1ccncc1)c1ccc(Br)s1	STAT3 inh-1 83 | STAT3 inh-2 80 | NFkB inh STAT3ct 27 | STAT1 inh 2 27
COc1ccc(CCNc2ccc(N3C(=O)CC(C)C3=O)cc2[N+](=O)[O-])cc1OC (stereo unspecified)	STAT3 inh-1 70 | STAT3 inh-2 58 | NFkB inh STAT3ct 17 | STAT1 inh 2 inactive
N/C(=N\OC(=O)c1ccc(Cl)c([N+](=O)[O-])c1)c1ccccn1	none
Cc1cc(C)nc(Nc2n[nH]c(-c3ccc(C(C)(C)C)cc3)n2)n1	STAT3 inh-1 47 | STAT3 inh-2 inactive | NFkB inh STAT3ct inactive | STAT1 inh 2 inactive
O=C(c1cc2ccccc2o1)c1cccs1	STAT1 activator 145 (no result: APP 5'UTR act)
C=CCN1C(=O)C2C3CC(=O)C(c4ccccc43)C2C1=O (stereo unspecified)	none

Screens as filed in PubChem.
